Data from PMC12926890 (Molecular pharmaceutics, 2024).

Assays:
Type in all cases: cell-based, human
[1] = tested on: p38 MAPK; assay: RPPA proteomics assay of p38 phosphorylation; conditions: BBB endothelial (hCMEC/D3) cells exposed to Aβ42
[2] = tested on: hCMEC/D3 monolayers; assay: F-Aβ42 intracellular accumulation by confocal microscopy; conditions: 1 μM SB203580 30 min, then 60 min with 1 μM F-Aβ42
Method in brief: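 Monolayers were grown on collagen-coated 8-well chambered slides, cultured 5−7 days at 37 °C and 5% CO₂, then held in 1% serum medium overnight. They received 1 μM p38 inhibitor for 30 min, then 1 μM FITC-Aβ₄₂ for 60 min. Cells were washed three times with ice-cold PBS, fixed in 4% paraformaldehyde for 20 min at room temperature, and DAPI-stained (300 nM, 10 min). They were then mounted and imaged by confocal SIM super-resolution.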

[3] = tested on: hCMEC/D3 monolayers; assay: F-Aβ42 cellular uptake by flow cytometry; conditions: 1 μM SB203580 30 min, then 60 min with 1 μM F-Aβ42
Method in brief: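 hCMEC/D3 monolayers grown on collagen-coated 6-well plates, seeded at about 25,000 cells/cm², cultured 5−7 days at 37 °C and 5% CO₂ to confluency, then moved to 1% serum medium the day before. Cells were pretreated 30 min with 1 μM p38 inhibitor, then exposed 60 min to 1 μM FITC-Aβ₄₂. Read-out was the median fluorescence intensity of the cell population by flow cytometry, compared by unpaired two-tailed t test.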

Row | p38 MAPK kinase activation (RPPA) [1] | Molecule | fluorescent intensity of F-Aβ42 in the cytoplasm (confocal microscopy) [2] | F-Aβ42 uptake by hCMEC/D3 cells (flow cytometry, MFI) [3]
1 | significantly activated | Aβ42: unlabeled amyloid-β 42 peptide custom synthesized by AAPPTec |  | 
2 |  | C[S+]([O-])c1ccc(-c2nc(-c3ccncc3)c(-c3ccc(F)cc3)[nH]2)cc1 (stereo not drawn) [SB203580] | substantial reduction | significantly reduced
